High-throughput results as filed in PubChem BioAssay.
Only some compounds are listed: those with a hit (about 1.7% of all), similar ones and a draw of the others.
Runt-CBFb FRET – blocks binding of human RUNX1 Runt domain to CBFb; Q01196+Q13951; Cerulean-Runt/Venus-CBFb FRET ratio 530/480, 1 h; inhibition, % at 20 µM; actives 0.46% (n = 220,000); AID 1496;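 active means inhibition over about 50% at 20 µM in the single-dose screen, limit read from the data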;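 further: 0% = DMSO wells and 100% = excess unlabeled CBFb competitor control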
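Measured by: fluorescence energy transfer, 422 nm excitation, 530/480 nm emission; test system: Cerulean-tagged RUNX1 Runt domain (FRET donor) fusion protein; buffer or medium: Tris pH 7.5 buffer with BSA; compound: one dose, 20 µM compound, 1% DMSO; times: two 1 h room-temperature incubations shielded from light; benchmarks: unlabeled CBFb 5 µM, positive control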
RanGTP-Imp inh – disruptors of Ran-importin-beta complex formation – biochemical, FRET, CFP-Ran, YFP-importin-beta, homogeneous, primary screen. inhibition, % (concentration not given with the values). actives 1.1% (n = 300,000). cell-free CFP-Ran/YFP-importin-beta FRET ratio;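 active means more than half of the replicate wells show a fall in the fluorescence ratio signal beyond about 16%, limit read from the data, passing the limit was not always enough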;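 further: 0% = DMSO wells and 100% = Ran loaded with GDP instead of GTP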
Runt-SMMHC FRET – blocks binding of human RUNX1 Runt domain to CBFb-SMMHC; AID 1434; actives 0.74% (n = 220,000); Q01196+Q13951; inhibition, % at 20 µM; Cerulean-Runt/Venus-CBFb-SMMHC FRET ratio 530/480, 1 h;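 active means mean inhibition across duplicate retests at 20 µM reaching about 50%, limit read from the data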;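 further: 0% = DMSO wells and 100% = wells with excess untagged CBFb-SMMHC; inhibitors lower the FRET ratio by blocking Runt binding to CBFb-SMMHC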
Hck Nef HTS – inhibitors of human Hck kinase activated by Nef | P08631 | Recombinant Hck-YEEI plus Nef, Z-Lyte FRET kinase assay | inhibition, % at 20 µM | actives 0.68% (n = 220,000) | AID 463187;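 active means Hck-Nef kinase inhibition above about 50%, limit read from the data; inactive means inhibition below that limit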;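 further: 0% = DMSO with Hck plus Nef and 100% = Hck alone without Nef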
Target sequence (P08631 whole entry, looked up): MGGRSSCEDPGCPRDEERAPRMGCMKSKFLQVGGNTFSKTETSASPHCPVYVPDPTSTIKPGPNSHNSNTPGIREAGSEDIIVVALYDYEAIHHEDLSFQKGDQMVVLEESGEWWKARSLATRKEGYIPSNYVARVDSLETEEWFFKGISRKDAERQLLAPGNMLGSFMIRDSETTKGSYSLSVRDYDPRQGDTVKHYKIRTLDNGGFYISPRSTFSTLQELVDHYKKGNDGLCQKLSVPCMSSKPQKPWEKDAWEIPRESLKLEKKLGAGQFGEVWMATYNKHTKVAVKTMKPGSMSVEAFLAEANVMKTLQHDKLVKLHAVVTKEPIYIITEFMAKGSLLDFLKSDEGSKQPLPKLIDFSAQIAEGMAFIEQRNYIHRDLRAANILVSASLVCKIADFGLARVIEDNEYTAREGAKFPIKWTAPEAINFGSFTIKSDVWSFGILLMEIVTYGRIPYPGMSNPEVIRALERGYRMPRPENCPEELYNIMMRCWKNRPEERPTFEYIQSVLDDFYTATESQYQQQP
YIC FRET counter – counter-screen YIC FRET for RanGTP-importin-beta inhibitors | shares compounds with RanGTP-Imp inh | AID 435026 | IC50, µM | Purified YIC probe, intramolecular FRET ratio YFP/CFP | actives 40% (n = 1,000);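 active means fitted half-maximal inhibitory concentration no more than tenfold above the top dose tested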
The depositor's hits bear a star; u = inconclusive; x = not tested or not shown.

SMILES | Runt-CBFb FRET | RanGTP-Imp inh | Runt-SMMHC FRET | Hck Nef HTS | YIC FRET counter
O=[N+]([O-])c1ccc(S(=O)(=O)NCC2CCCO2)cc1 (centres undefined) | 4 | 2 | 3 | 3 | x
Cc1ccc2nc(NCCNC(=O)c3ccccc3)c(C#N)cc2c1 | x | 49* | x | x | 4.7*
CC1(C)CC(=O)C=C(Nc2ccccc2F)C1 | 1 | 25* | 0 | 1 | >50
COc1ccc(CCNC2CC(=O)N(CCc3ccccc3)C2=O)cc1OC (centres undefined) | 1 | u | -2 | -1 | x
CCCNC(=O)COC(=O)c1cccnc1Nc1ccccc1F | 1 | -3 | -1 | 2 | x
Cc1ccc(C(=O)N2CCCC(c3ccc(Cl)cc3)=N2)cc1 | -3 | -4 | -6 | -9 | x
Cc1ccc(Nc2nc(N)[nH]c(=O)c2N=O)cc1 | 2 | 29* | 41 | 7 | 19*
NC(=O)c1sc2nccc(Nc3ccccc3)c2c1N | 23 | 39* | 42 | 42 | >50
O=C(CN1C2CCCC1CC(NC(=O)c1ccco1)C2)Nc1ccccc1C(F)(F)F (centres undefined) | -8 | 17* | 2 | 6 | >50
CNc1nc2ccccc2n1CC(=O)c1ccccc1 | x | 2 | x | x | x
Cc1cc2c(c(=O)n1C1CC1)C(c1cccc(Cl)c1)C(C#N)=C(N)O2 (centres undefined) | 6 | 20* | 3 | 0 | >50
COc1ccc(-n2nc3cc(C)c(NC(=O)CC(C)C)cc3n2)cc1 | -2 | u | 2 | 1 | x
O=C(O)c1cccc(-c2ccc(/C=N/Nc3ccc([N+](=O)[O-])cc3)o2)c1 | -59 | -94 | -144 | 11 | x
COc1cc(NC(=O)c2sc(C)nc2C)c(OC)cc1NC(=O)c1ccccc1 | x | 1 | x | x | x
CCc1ccc(C2C3=C(CC(C)(C)CC3=O)Nc3c2c(=O)[nH]c2nc(C)nn32)cc1 (centres undefined) | 62* | 40* | x | 0 | 7.1*
Cc1ccc(Nc2nc(N)nc(CC#N)n2)cc1 | 2 | 25* | 4 | 0 | >50
Cc1cc(NCCN(C)C)n2nc(-c3cccs3)cc2n1 | 4 | 17* | 7 | 6 | 24*
O=C(O)CCCC(=O)Nc1nc2n(n1)C(c1ccc(F)cc1)CC(c1ccc(Cl)cc1)N2 (centres undefined) | -1 | u | -7 | 1 | x
COc1cc(C2C3CN(C)CC=C3C(C#N)=C(N)C2(C#N)C#N)ccc1OC(C)C (centres undefined) | 88* | 39* | 39 | 6 | 3.3*
NNc1nc2sc3c(c2c(=O)n1Cc1ccccc1)CCC3 | 22 | -4 | -7 | 35 | x
Cc1cccc(Oc2nc3ccccn3c(=O)c2/C=C(\C#N)C(=O)NC2CCS(=O)(=O)C2)c1 (centres undefined) | 4 | 27* | 81* | 11 | 48*
COCC(=O)Nc1nnc(COc2ccc(Cl)cc2)s1 | 0 | 26* | -4 | 5 | >50
CCOC(=O)/C(C#N)=C1/C=Nc2ccccc2N1 | -8 | 27* | -33 | -5 | >26
C[C@@H]1CN([C@H](C)CO)C(=O)Cc2cc(NC(=O)Nc3ccc4c(c3)OCO4)ccc2O[C@@H]1CN(C)CC1CC1 | x | x | x | x | >50
Cc1c(CCOC(=O)c2cccc([N+](=O)[O-])c2)sc[n+]1CC(=O)c1ccccc1 | 1 | 0 | 1 | 15 | x
SMILES | Runt-CBFb FRET | RanGTP-Imp inh | Runt-SMMHC FRET | Hck Nef HTS | YIC FRET counter
OCCCNc1nc(-c2ccc(Cl)cc2)nc2ccccc12 | x | 4 | x | x | x
O=C(/C=C/c1cccs1)Nc1ccc([N+](=O)[O-])cc1 | -6 | 19* | 0 | 0 | >50
CN1CCCN(C(=O)Cc2c(Cl)cccc2Cl)c2nc3ccccc3nc21 | 48 | 22* | 54* | 8 | 28*
CCN(CC)c1ccc(/C=N/NC(=O)c2ccc3nc[nH]c3c2)c(O)c1 | 43 | 38* | 62* | 8 | 13*
CCCC(=O)Nc1ccc(-c2csc(N/N=C\c3ccncc3)n2)cc1 | 8 | -2 | -9 | 3 | x
CN1CCN(c2ccc(S(=O)(=O)N3CCCCC3)cc2NC(=O)Cc2ccc(Cl)cc2)CC1 | -4 | 40* | -2 | 0 | >50
Cc1ccccc1OCC(=O)N1CCN(C(=O)COc2ccccc2C)CC1 | x | 1 | x | x | x
Cc1ccc(Cn2c(=N)c(C(=O)NC3CCCC3)cc3c(=O)n4ccccc4nc32)cc1 | x | -1 | x | x | x
COc1ccc(C(=O)NCCNc2nc3c(C)cccc3cc2C#N)cc1 | x | 36* | x | x | 18*
OCCNc1nc2ccccc2nc1NCCO | 1 | 4 | 4 | 4 | x
O=C(NNc1c2ccccc2nc2ccccc12)c1ccc(O)cc1O | 13 | 38* | 48 | 0 | >50
Cc1cccn2c(=O)c(/C=C(\C#N)C(=O)NC3CCS(=O)(=O)C3)c(Oc3ccc(F)cc3)nc12 (centres undefined) | x | 37* | x | x | 18*
C[C@H](O)c1[nH]c2cc(F)ccc2c1[C@H](C)O | x | 18* | x | x | >50
CCCCNC(=S)N=Nc1c(O)[nH]c2ccccc12 | -5 | 0 | -2 | 6 | x
CCN(CC(=O)Nc1ccc(NC(C)=O)cc1)C(=O)Cc1cccc2ccccc12 | x | 5 | x | x | x
Cc1cc(C)c2c(N)c(C(=O)Nc3ccccc3Br)sc2n1 | x | 4 | x | x | x
CN1CCCN(C(=O)c2cc(=O)[nH]c3ccccc23)c2nc3ccccc3nc21 | 3 | 6 | 3 | 1 | x
CCN(C(=O)c1c(C)cc(=O)oc1C)c1ccc2c(c1)OCO2 | 4 | 17* | -3 | -2 | >50
O=C(COc1ccccc1[N+](=O)[O-])Nc1ccc(NC(=O)c2cc3ccccc3o2)cc1 | -2 | 7 | -6 | 24 | x
c1ccc(Nc2nc(-c3ccccc3)ns2)cc1 | x | 2 | x | x | x
CCCn1c(N)c(N(CCOC)C(=O)CSCC(=O)Nc2cccc(C)c2)c(=O)[nH]c1=O | x | -1 | x | x | x
Cc1cc(=O)oc2c(CN3CCCC3)c(O)c(Cl)cc12 | x | 6 | x | x | x
CCOc1cccc(CN2CCC(CCC(=O)NC3CC3)CC2)c1O | x | 1 | x | x | x
Cc1c(Cl)c([N+](=O)[O-])nn1CCCC(=O)Nc1sc2c(c1C(N)=O)CCC(C)C2 (centres undefined) | -1 | 24* | 3 | -1 | >50
C#CCn1c(=NC(=O)c2ccc(S(=O)(=O)N3CCc4ccccc4C3)cc2)sc2cc(S(N)(=O)=O)ccc21 | -4 | 10 | -6 | 27 | x
COc1ccc(OCC(=O)NNc2c3ccccc3nc3ccccc23)cc1 | 6 | 27* | 9 | 1 | >50
CCc1cc2c(=O)c(-c3nc4ccccc4n3C)coc2c(CN2CCCC(C)C2)c1O (centres undefined) | x | 7 | x | x | x
Cn1c(=O)n(Cc2ccccc2)c2ccccc21 | -1 | 2 | -2 | -2 | x
